Measured values: ChEMBL document CHEMBL1124711, “Design and synthesis of 14 alpha-methyl-15-aza-D-homosterols as novel antimycotics” (1990)
Converted amounts (≈) assume the structure as drawn.

How the values were obtained:
Candida albicans [1] = test: Minimum fungicidal concentration was determined against Candida albicans 3153A strain; assay type: functional
Outline: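 Fungicidal endpoint: lowest drug concentration whose subcultures were negative or grew fewer than three colonies.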

Candida albicans [2] = test: Minimum inhibitory concentration was determined against Candida albicans 3153A strain; assay type: functional
Mus musculus [3] = test: The number of survivors/total infected at day 14 was determined after (ip) administration of 2 mg/kg in Candida albicans infected mice; 4/10; assay type: functional
Mus musculus [4] = test: The number of survivors/total infected at day 14 was determined after (ip) administration of 2 mg/kg in Candida albicans infected mice; 6/10; assay type: functional
Mus musculus [5] = test: The number of survivors/total infected at day 14 was determined after (ip) administration of 1 mg/kg in Candida albicans infected mice; 10/10
[6] = Candida albicans, read-out: MFC
[7] = Candida albicans, read-out: MIC

Row | Compound | MFC (Candida albicans [1]) | MFC (Candida albicans [1]; [6]) | MIC (Candida albicans [2]) | MIC (Candida albicans [2]; [7]) | No. of survivors (Mus musculus [3]) | No. of survivors (Mus musculus [4]) | No. of survivors (Mus musculus [5])
1 | CC(C)[C@@H](C)/C=C/[C@@H](C)C1CCN[C@@]2(C)C3=CCC4C[C@@H](O)CC[C@]4(C)C3CC[C@]12C (stereo partly drawn) | 6.3 µg/mL (≈ 14.7 µM) | 6.3 µg/mL (≈ 14.7 µM) | 0.8 µg/mL (≈ 1.87 µM) | 0.8 µg/mL (≈ 1.87 µM) | – | – | –
2 | OC(Cn1cncn1)(Cn1cncn1)c1ccc(F)cc1F [FLUCONAZOLE] | – | – | 0.8 µg/mL (≈ 2.61 µM) | 0.8 µg/mL (≈ 2.61 µM) | – | – | –
3 | CC(C)CCC[C@@H](C)C1CCN[C@@]2(C)C3=C(CC[C@]12C)[C@@]1(C)CC[C@H](O)CC1CC3 (stereo partly drawn) | 6.3 µg/mL (≈ 15.2 µM) | 6.3 µg/mL (≈ 15.2 µM) | 3.1 µg/mL (≈ 7.46 µM) | 3.1 µg/mL (≈ 7.46 µM) | 4 | – | –
4 | CC(C)CCC[C@@H](C)C1CCN[C@@]2(C)C3=CCC4C(C)(C)[C@@H](O)CC[C@]4(C)C3CC[C@]12C (stereo partly drawn) | 3.1 µg/mL (≈ 6.99 µM) | 3.1 µg/mL (≈ 6.99 µM) | 1.6 µg/mL (≈ 3.61 µM) | 1.6 µg/mL (≈ 3.61 µM) | – | – | –
5 | CC(C)CCC[C@@H](C)C1CCN[C@@]2(C)C3=CCC4C[C@@H](O)CC[C@]4(C)C3CC[C@]12C (stereo partly drawn) | 6.3 µg/mL (≈ 15.2 µM) | 6.3 µg/mL (≈ 15.2 µM) | 1.6 µg/mL (≈ 3.85 µM) | 1.6 µg/mL (≈ 3.85 µM) | – | 6 | –
6 | CC(C)CCC[C@@H](C)C1CC(=O)N[C@@]2(C)C3=CCC4C[C@@H](O)CC[C@]4(C)C3CC[C@]12C (stereo partly drawn) | – | – | – | > 100 µg/mL | – | – | –
7 | C[C@@H]1[C@H](O)[C@@H](C)/C=C/C=C/C=C/C=C/C=C/C=C/C=C/[C@H](O[C@@H]2O[C@H](C)[C@@H](O)[C@H](N)[C@@H]2O)C[C@@H]2O[C@](O)(C[C@@H](O)C[C@@H](O)[C@H](O)CC[C@@H](O)C[C@@H](O)CC(=O)O[C@H]1C)C[C@H](O)[C@H]2C(=O)O [AMPHOTERICIN B] | – | – | 0.16 µg/mL (≈ 0.173 µM) | 0.16 µg/mL (≈ 0.173 µM) | – | – | 10
8 | CC(C)[C@@H](C)/C=C/[C@@H](C)C1CCN[C@@]2(C)C3=CCC4C(C)(C)[C@@H](O)CC[C@]4(C)C3CC[C@]12C (stereo partly drawn) | 6.3 µg/mL (≈ 13.8 µM) | 6.3 µg/mL (≈ 13.8 µM) | 1.6 µg/mL (≈ 3.51 µM) | 1.6 µg/mL (≈ 3.51 µM) | – | – | –
